# In article PMC7688577 (FASEB journal : official publication of the Federation of …, 2020):
# Columns and labels:
# Rho^P23H/+ mice [1] = experiment: Immunoblot of LC3 and SQSTM1/p62 in retinae after IVI; assay type: in vivo, mouse; conditions: 25 pmol IVI at PND 15, 48 h after treatment
# Outline: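 Rho^P23H/+ mice received a 25 pmol/eye intravitreal injection of test compound at PND 15, with PBS in the contralateral eye. Retinae were taken 48 h later, and 30 μg of lysate was immunoblotted for SQSTM1/p62 and LC3 with β-actin as loading control. Blotting used SDS-PAGE, nitrocellulose transfer, 1 h blocking in 5% BSA/PBS-0.05% Tween 20, primary antibody overnight at 4 °C, secondary 1 h at RT, and chemiluminescent detection.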
# P23H rhodopsin [2] = target: T1, P23H rhodopsin (Mus musculus, UniProt P15409, P23H); experiment: Image-based; assay type: cell-based
# [3] = tested on: chymotrypsin-like proteasome activity; experiment: Proteasome activity assay; assay type: cell-based; conditions: NIH3T3(RHO^P23H/GFP) and NIH3T3(RHO^WT/GFP) cells, MTX 0.0195 to 10 μM, 24 h
# Outline: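 Cells were seeded at 2500/well in 384-well plates and after 3 h treated for 24 h with test compound at 0.0195–10 μM final. Controls were 0.1% DMSO (100%) and 5 μM MG-132 for 8 h (0%). Proteasome-Glo reagent with Suc-LLVY-Glo substrate was added, shaken 2 min and held 24 min at RT. Luminescence gave chymotrypsin-like activity, normalized to the controls.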
# RHO transcripts = experiment: qPCR of RHO transcripts in NIH3T3; assay type: cell-based, mouse; conditions: 10 μM, 24 h
# Outline: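 NIH3T3 cells stably expressing WT or P23H rhodopsin (GFP lines) were seeded in 24-well plates at 2.5×10⁵ cells/well and cultured overnight at 37 °C, 5% CO₂. They were then exposed to test compound in culture medium for 24 h. RNA was precipitated by centrifugation at 12,000×g for 10 min at 4 °C, washed with 75% ethanol, air-dried and dissolved in nuclease-free water before qPCR.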
# P23H rhodopsin [4] = target: T1, P23H rhodopsin; experiment: Rhodopsin immunoblot of NIH3T3; assay type: cell-based; conditions: 10 μM MTX plus 100 nM BafA1, 24 h
# Outline: (§1)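 Cells were seeded at 5 × 10⁵/well in 6-well plates for 17 h, then given fresh medium with test compound and inhibitor. Protein was measured by A280. Rhodopsin blots loaded 100 μg (P23H line) or 20 μg (WT line), run on 10% and 16% SDS-PAGE and transferred to nitrocellulose. Membranes were blocked 1 h in 5% BSA/PBS-0.05% Tween 20, probed with primary overnight at 4 °C and secondary 1 h at RT, with chemiluminescent detection.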
# P23H rhodopsin [5] = target: T1, P23H rhodopsin; experiment: Rhodopsin dot blot of NIH3T3; assay type: cell-based; conditions: NIH3T3(RHO^P23H/GFP) cells, 10 μM, 24 h, vs DMSO control
# Outline: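 NIH3T3(RHO^P23H/GFP) cells were seeded at 2.5 × 10⁴/well in 96-well plates, attached 4 h, then given medium with 2× test compound to reach 10 μM final for 24 h. Cells were PBS-washed and lysed in RIPA with protease inhibitors plus 6 s sonication. Of each well's lysate, 90% was dotted on nitrocellulose, air-dried and probed with 0.1 μg/mL HRP-1D4. Densitometry was normalized to DMSO.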
# Rho^P23H/+ mice [6] = experiment: Retinal immunohistochemistry; assay type: in vivo, mouse
# Outline: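 Rho^P23H/+ mice received intravitreal test compound (25 or 100 pmol) in one eye and PBS in the fellow eye. Dosing was either a single injection at PND 15, with eyes enucleated at PND 33, or four weekly injections from PND 15, with enucleation at PND 46. Retinae were processed for rhodopsin immunohistochemistry and ONL nuclear counts. Age-matched Rho^+/+ mice served as normal controls.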
# WT rhodopsin = experiment: Rhodopsin immunoblot of NIH3T3; assay type: cell-based, mouse; conditions: 10 μM MTX plus 100 nM BafA1, 24 h
# Outline: as §1
# [7] = Estimated vitreous concentration after intravitreal injection, rabbit; conditions: 1.76 μmol, vitreous cavity about 1.5 mL, ref [70]
# Rho^P23H/+ mice [8] = experiment: Electroretinogram; assay type: in vivo, mouse
# Outline: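 Rho^P23H/+ mice (homozygous knock-in crossed with C57BL/6J). Test compound given by intravitreal injection to one eye, PBS to the other. Dosing was a single 25 or 100 pmol at PND 15 with ERG at PND 32, or four weekly injections (PND 15, 22, 29, 36) with ERG at PND 44. Scotopic ERG used eight flashes. Photopic ERG used six flashes (0.01–30 cd·s/m²) after 5 min adaptation to 10 cd/m², on that background. Age-matched Rho^+/+ controls. Two-way ANOVA.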
# [9] = target: P23H rhodopsin fused with Renilla luciferase (Mus musculus, UniProt P15409, P23H); experiment: Rluc reporter assay in Hek293; assay type: cell-based; conditions: HEK293, read-out: Rluc assay Hek293 (RHO^P23H-Rluc) Efficacy
# P23H rhodopsin [10] = target: T1, P23H rhodopsin; experiment: Non-radioactive pulse-chase assay in NIH3T3; assay type: cell-based; conditions: 10 μM
# Outline: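 Non-radioactive pulse-chase. Cells (3 × 10⁵/well, 24-well) were grown overnight, starved in Met-free DMEM for 1 h, then pulsed with 50 μM L-AHA for 4 h (50 μM Met as negative control). Chase was 24 h in DMEM with 2 mM Met ± 10 μM test compound. Lysates (200 μg) were clicked with 5 μM BTN-sDIBO for 1 h at 37 °C, immunoprecipitated with 1D4, eluted at pH 2.8, dot-blotted and probed with HRP-streptavidin. Values normalized to DMSO on the same membrane; N=3, unpaired two-tailed t-test.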
# [11] = tested on: rhodopsin mutants (T4R, P23H, P53R, C110Y, D190N, P267L); assay type: cell-based, mouse; conditions: U2OS cells
# Outline: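 U2OS stable lines expressed WT or mutant mouse rhodopsin fused to Venus. Cells were transfected with pcDNA3.1 Zeo constructs, kept 48 h in DMEM/10% FBS, then selected with 400 μg/mL Zeocin. Stable cells were treated with test compound at 10 μM and immunostained for rhodopsin.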
# [12] = single IVI 25 pmol at PND 15, IHC at PND 33
# [13] = single IVI 100 pmol at PND 15, ERG at PND 32
smiles,measurement,setting,value
"CN(Cc1cnc2nc(N)nc(N)c2n1)c1ccc(C(=O)N[C@@H](CCC(=O)O)C(=O)O)cc1 [CL-009, methotrexate]",LC3-II level in retinae compared to PBS control,Rho^P23H/+ mice [1],increase
same,SQSTM1/p62 level in retinae compared to PBS control,Rho^P23H/+ mice [1],decrease
same,Mean intensity of P23H rhodopsin immunostaining per cell,P23H rhodopsin [2]; MTX alone,reduced in an MTX dose-dependent manner
same,Emax,"P23H rhodopsin [2]; NIH3T3, 24 h, read-out: Image-based assay NIH3T3 (RHO^P23H/GFP) Efficacy",36%
same,Chymotrypsin-like proteasome activity,[3],did not affect
same,Rho mRNA level (qPCR),"RHO transcripts; NIH3T3(RHO^P23H/GFP) cells, vs DMSO control",No Change
same,WT and P23H rhodopsin transcripts in comparison to DMSO control,RHO transcripts; both NIH3T3(RHO^P23H/GFP) and NIH3T3(RHO^WT/GFP) cells,did not affect
same,MTX induced P23H rhodopsin clearance under co-treatment with BafA1 (immunoblot),P23H rhodopsin [4],abolished
same,Rho protein level (Dot blot),P23H rhodopsin [5],Down
same,Retinal degeneration caused by MTX,"Rho^P23H/+ mice [6]; 100 pmol IVI, Rho^P23H/+ mice",did not see obvious retinal degeneration
same,"Nucleus number in the ONL vs PBS group, superior side","Rho^P23H/+ mice [6]; four IVIs of 25 pmol, IHC at PND 46",higher
same,"ONL nucleus number, either side of the retina",Rho^P23H/+ mice [6]; [12],No change
same,"Total rhodopsin level and rhodopsin in the OS compared to PBS control, superior side",Rho^P23H/+ mice [6]; [12],significant increase
same,WT rhodopsin level under BafA1 and MTX co-treatment (immunoblot),WT rhodopsin,accumulation
same,Final concentration in vitreous,[7],about 1 mM
same,Multi-flash scotopic and photopic b-waves compared to PBS control group,"Rho^P23H/+ mice [8]; four weekly IVIs starting at PND 15 (25 pmol per treatment), ERG at PND 44",significantly increased
same,Photopic ERG responses vs PBS treated or non-treated eyes,"Rho^P23H/+ mice [8]; single IVI 25 pmol at PND 15, ERG at PND 32",higher
same,Multi-flash scotopic ERG a- and b-waves vs PBS or non-treated eyes,Rho^P23H/+ mice [8]; [13],no effect
same,Photopic ERG responses vs PBS treated or non-treated eyes,Rho^P23H/+ mice [8]; [13],did not show any effects
same,Ratio of scotopic and photopic b- to a-wave amplitudes,"Rho^P23H/+ mice [8]; single IVI at PND 15, ERG at PND 32",not affected
same,Emax,[9],53%
same,BTN-AHA labeled P23H rhodopsin at 24 h of chase in comparison to DMSO control,P23H rhodopsin [10],significantly reduced
same,"Rhodopsin immunofluorescence in cells expressing the P23H, C110Y, D190N and P267L mutants",[11],dose-dependent reductions
